# Autophagy HCS = autophagy modulation, high-content screen | MEF GFP-LC3 puncta imaging; test concentration mostly 10 µM | hit rate 0.98% among 190,000 | calls only at 10 µM (by protocol) | AID 463193;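 active = percentage of spot-positive cells more than 3 SD above its plate mean, without a fluorescence outlier flag or 80% toxicity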;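 note: spot-positive cell cutoff set from DMSO-treated cells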
# bCat KO growth = beta-catenin-lacking colon tumor cell growth suppression; hit rate 1.5% among 140,000; HCT116 beta-catenin knockout viability, CellTiter-Glo, 60 h; active compounds read low; viability, % at 10 µM;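 active = viability at or under a set limit, the compound median less 4 SD, cut at about 6% in these data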;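 note: 0% = Hyamine 1622 control at 20 µM and 100% = untreated cell control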
# L major viab = reduces viability of Leishmania major promastigotes; inhibition, % at 10 µM; resazurin fluorescence viability; AID 1063; hit rate 9% among 200,000; in the data active = inhibition above about 50%;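 note: promastigotes grown with compound for 44 hours at 28 °C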
# Dynein cargo inh = dynein cargo transport inhibition; 3617.4 mouse cells, GR-EGFP nuclear translocation imaging; test concentration mostly 20 µM; stimulated with dexamethasone, 1 µM; active compounds read low; z-score, hits read low; hit rate 0.47% among 220,000; AID 1381;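 active = plate z-score of nuclear minus cytoplasmic receptor signal below a set negative limit, without overly bright fluorescence or cell loss, cut at about -3.5 in these data, passing the limit was not always enough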;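 note: z-score of nuclear minus cytoplasmic ring GR-EGFP intensity difference per well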
#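 medium = tetracycline-free induction medium containing charcoal-stripped FBS | also added = 1.0 µM final dexamethasone stimulus | schedule = 48 h induction, 1 h compound, 30 min dex at 37 °C | technique = fixed, Hoechst-stained cells imaged at 10x for EGFP | measure = GR-EGFP nuclear translocation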
# HCT116 PTEN-null = growth suppressors of cells with PTEN tumor suppressor deletion | HCT116 PTEN-null viability, CellTiter-Glo, 60 h; active compounds read low | viability, % at 10 µM | hit rate 1.2% among 140,000;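 active = viability at or below a set limit, 4 SD under the median of all tested compounds, cut at about 3.7% in these data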;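 note: PTEN knockout HCT116 line with beta catenin targeted HCT116 as companion control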
# The depositor's hits bear a star; i = inactive; . = no result given; + = active, no number. Most compounds without a hit are left out; they make up all but 9.2% or so of the library.
SMILES,Autophagy HCS,bCat KO growth,L major viab,Dynein cargo inh,HCT116 PTEN-null
CSCC(=O)NS(=O)(=O)c1ccc(C)cc1,i,108.9,-6.7,1.54,98.5
O=C(CSc1nnc(-c2ccccc2O)o1)Oc1ccc(OCc2ccccc2)cc1,+,77.0,-2.5,0.94,68.9
CC1=C/C(=N\OS(=O)(=O)c2ccccc2)C(C(C)C)=CC1=O,i,1.5*,100.4*,-4.72*,1.5*
N#Cc1ccc(-c2ccc(OCC(O)CN3CCOCC3)cc2)cc1 (centres undefined),i,.,84.3*,-0.619,.
Cc1ccc(NC(=S)N2CCCC(CO)C2)c(C)c1 (centres undefined),i,.,-4.2,-0.818,.
CCOc1ccc(NC(=S)N=Nc2c(O)[nH]c3ccccc23)cc1,i,.,97.8*,1.05,.
CN(C1=C(NC(=O)c2ccc(Cl)cc2)C(=O)c2ccccc2C1=O)c1ccccc1,i,1.6*,63.8*,0.698,1.6*
Cc1ccc(NC(=O)CN(C)C(=O)CSc2nc(C)cs2)cc1,i,.,3.8,1.62,.
CCOC(=O)N1CCN(c2ncnc3c2oc2nc(C(C)C)c4c(c23)CCC4)CC1,i,89.5,-8.3,-0.572,82.8
O=C(NCc1nc2ccccc2[nH]1)C1=C[C@@H](c2csc3ccccc23)C[C@@H](OCc2ccc(CO)cc2)O1,i,.,95.5*,-0.224,.
CC(C)CC(=O)NC(=S)Nc1ccc(S(=O)(=O)NC(C)(C)C)cc1,i,90.1,62.2*,-1.07,80.0
CCC(C)(C(=O)NC1CCCC1)N(C(=O)CC1NC(=O)NC1=O)c1c(C)n(C)n(-c2ccccc2)c1=O (centres undefined),i,.,-5.1,-0.667,.
O=C1C(=C2CCCCC2)SC(=S)N1Cc1ccco1,i,64.2,4.7,0.739,61.7
CC1=CC(C)C2COC(c3ccc[n+](C)c3)C1C2C (centres undefined),i,93.0,16.0,0.699,97.2
Cc1nc2ccc(NC(=O)c3ccc(S(=O)(=O)N(C)c4ccccc4)cc3)cc2s1,i,35.0,99.5*,-0.182,40.2
O=C1CN(C(=O)/C=C/c2ccccc2F)c2ccccc2N1,i,.,-8.9,-0.345,.
COc1ccc(OC)c(N/C=C/C(=C(C#N)C#N)N(C)C)c1,i,.,8.2,2.23,.
CCOC(=O)Cc1ccc(NCc2ccc(Cl)cc2)cc1,i,.,100.2*,-0.217,.
S=c1[nH]nc(-c2ccccn2)n1/N=C/c1cccc2ccccc12,i,97.4,50.0*,-0.856,107.7
CCOc1ccc(NS(=O)(=O)c2ccc(NC(=S)NC(=O)CC(C)C)cc2)cc1,i,77.5,98.2*,1.48,79.7
O=C(C1CC(=O)N(C2CCCC2)C1)N1CCC(Cc2ccccc2)CC1 (centres undefined),i,80.8,70.2*,-0.44,74.0
O=S(=O)(c1ccc(F)cc1)c1snnc1-c1ccccc1,i,.,81.1*,-3.08,.
Cc1ccccc1N1CCN(Cc2c[nH]c3ccccc23)CC1,i,29.8,71.5*,-0.693,33.7
CCc1ccc(NC(=O)C(CC)Sc2nc3cc4c(cc3c(=O)n2Cc2ccco2)OCO4)cc1 (centres undefined),+,1.8*,8.9,-0.446,15.3
C=CCNC(=S)Nc1sc2c(c1C#N)CCCC2,i,.,57.9*,0.0271,.
SMILES,Autophagy HCS,bCat KO growth,L major viab,Dynein cargo inh,HCT116 PTEN-null
O=C(Nc1ccccc1-c1ccccc1)c1ccc(NC(=O)c2ccco2)cc1,i,93.6,14.5,-0.572,87.3
COc1ccc(C(=O)C(CN2CCOCC2)c2ccccc2)cc1 (centres undefined),i,3.4*,100.6*,-3.41,1.6*
COc1ccccc1C(=O)Nc1ccc2c(c1)nc1n2CCN(Cc2ccccc2)C1,i,.,21.3,-0.342,.
CCOc1ccc(NC(=NCc2ccc3c(c2)OCO3)SC2CC(=O)N(c3ccccc3)C2=O)cc1 (centres undefined),i,70.3,0.1,0.708,69.3
Cc1cccc(C)c1OC1(c2ccccc2)OC(=O)c2ccccc21 (centres undefined),i,58.4,98.3*,0.195,56.7
Cc1ccnc(NC(=O)c2cc([N+](=O)[O-])cc([N+](=O)[O-])c2)c1,i,.,67.0*,1.02,.
COc1cccc(/C=C(/C(=O)OCC(=O)NC2CCCC(C)C2C)c2ccccc2)c1 (centres undefined),i,63.7,96.4*,-0.14,57.8
Cc1ccccc1Cn1ccc(NC(=O)c2nn(C)cc2[N+](=O)[O-])n1,i,3.8*,-6.3,0.902,2.1*
Cc1cc(C)c(S(=O)(=O)c2cccc(Cl)c2)c(Cl)n1,i,.,4.5,1.05,.
CCN(Cc1ccccc1)C(=O)Cn1cc2c(n1)CCCC2,i,99.6,-13.5,-0.23,103.8
CCCCNS(=O)(=O)c1ccc2nc(-c3cccnc3)cc(C(=O)NC3CCCC3)c2c1,.,.,.,-0.362,.
O=C(COC(=O)Cc1ccc(Br)cc1)NCc1ccc(F)cc1,i,.,-6.2,1.14,.
Cc1ccc(OCCNC(=O)c2cc(C(=O)NCCOc3ccc(C)cc3)cc([N+](=O)[O-])c2)cc1,i,73.3,99.0*,-0.372,64.8
COc1ccc(C(=O)N/N=C/c2sc(N3CCOCC3)nc2-c2ccccc2)cc1OC,i,.,31.9,-1.49,.
Clc1ccc(-c2nc(C3CCCCC3)no2)cc1,i,.,-10.6,-1.03,.
Fc1ccccc1NC(=S)NN(Cc1ccccc1)c1ccccc1,i,80.7,15.8,0.0781,81.5
COc1ccc(CN2CNc3c(c(=O)n(C)c(=O)n3C)C2)cc1,i,97.2,-7.4,-0.572,108.1
CCNC(=S)/N=C(\N)Nc1nc(C)c2cc(C)ccc2n1,i,.,81.4*,2.18,.
CSCCC(NC(=O)c1ccc([N+](=O)[O-])cc1Cl)C(=O)OCC(=O)NC1CCCC(C)C1C (centres undefined),i,95.6,59.7*,0.502,96.4
Cc1c(-c2ccnc3cc(C(=O)O)nn23)cnn1C,+,.,-7.5,-0.086,.
Cc1cccc(S(=O)(=O)N2CCC(CO)(Cc3ccccc3)CC2)c1,i,.,4.6,-0.612,.
CCOc1ccc(CN(C)CC(=O)Nc2cccc(S(=O)(=O)N(C)c3ccccc3)c2)cc1,i,.,74.0*,1.46,.
COc1cc(CNCC(O)c2ccccc2)ccc1OCc1ccc(Cl)nc1 (centres undefined),i,85.9,100.2*,0.885,88.3
Cc1cc(C)nc(SCc2ccc(C(=O)N/N=C/c3cccc(O)c3O)cc2)n1,i,6.9,98.0*,-0.921,6.8
O=C(Cn1cc2c(n1)CCCC2)NC1CCN(Cc2ccccc2)CC1,i,95.8,72.0*,0.785,99.1
SMILES,Autophagy HCS,bCat KO growth,L major viab,Dynein cargo inh,HCT116 PTEN-null
CCOc1ccc(C(=O)N/N=C/c2cc(Cl)ccc2[N+](=O)[O-])cc1,i,61.0,3.1,-0.38,61.9
CC1CCN(CCCNC(=O)c2ccc(Cn3c(=S)[nH]c4ccc(Br)cc4c3=O)cc2)CC1,i,.,98.9*,0.655,.
CN(CC(=O)NCc1ccccc1Cl)CC(=O)Nc1cccc(F)c1,i,.,-3.1,2.14,.
COCCCn1cnnc1SCc1nc2sc(C(C)=O)c(C)c2c(=O)[nH]1,.,.,.,1.36,.
COc1ccc(CCNC(=O)CSc2nnnn2-c2ccc(OC)c(OC)c2)cc1OC,i,.,-5.4,-0.455,.
O=C1CC(c2ccccc2)Sc2nc3ccccc3n21 (centres undefined),i,.,-7.9,-0.0442,.
CCCC(=O)Nc1cccc(Oc2nc(C)cc(C)c2C#N)c1,i,82.0,51.7*,1.39,84.2
COc1ccc(CCC(C)NCC2CCCCC2)cc1 (centres undefined),i,82.0,86.6*,0.609,80.0
Cc1ccc(C(C(=O)NC2CCCCC2)N(Cc2cccnc2)C(=O)C2COc3ccccc3O2)o1 (centres undefined),i,78.9,64.0*,-0.503,67.1
Fc1cccc(-c2cc3nc4c(c(N5CCOCC5)n3n2)CCCC4)c1,i,76.1,7.0,-0.306,70.3

# High-throughput results (PubChem BioAssay)
